Measured values reported in ChEMBL document CHEMBL1123442 (J Med Chem, 1986).
Active and inactive are the calls of the source. The calls are words filed in the database; no cut-off is given here.

What was measured:
HCT-8 = assay: In vitro for cytotoxicity against human colon tumor cells (HCT-8) in culture; assay type: functional, cell-based
L1210 = assay: In vitro for cytotoxicity against murine leukemia cells (L1210); assay type: functional, cell-based; conditions: Mus musculus
P388 [1] = assay: In vivo for antitumor activity against P388 leukemia.; assay type: functional, Mus musculus
Method in brief: (§1)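 Mice given 10^6 P388 leukemia cells intraperitoneally, then drug intraperitoneally in 0.1 mL 30% v/v ethanol-water on days 1, 5 and 9. D50 (mg/kg per day giving 50% ILS) read from dose-response graph. ILS at optimal dose versus untreated controls. Long-term survival counted at 30 days.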

P388 [2] = assay: In vivo for antitumor activity against P388 leukemia; assay type: functional, Mus musculus; method in brief: as §1
P388 [3] = assay: Evaluated in vivo for antitumor activity against P388 leukemia; g denotes ILS of 50% could not be reached at any dose level; assay type: functional, organism-based; conditions: Mus musculus; method in brief: as §1
poly[d(A-T)] = assay: Binding constant relative to amsacrine (Δlog K) for DNA binding by ethidium bromide displacement; conditions: Bos taurus
[4] = test system: Lewis lung carcinoma cell line; assay: Evaluated in vivo for antitumor activity against Lewis lung carcinoma; i denotes Inactive; assay type: functional, organism-based; conditions: Mus musculus
Method in brief: (§2)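 Mice inoculated intravenously with 10^6 Lewis lung carcinoma cells, then drug intraperitoneally in 0.1 mL 30% v/v ethanol-water on days 5, 9 and 13. D50 (mg/kg per day for 50% ILS) taken from dose-response graph. ILS at optimal dose versus untreated tumor-bearing controls. Survivors counted at 40 days.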

[5] = test system: Lewis lung carcinoma cell line; assay: In vivo for antitumor activity against Lewis lung carcinoma; assay type: functional, Mus musculus; method in brief: as §2
[6] = test system: Lewis lung carcinoma cell line; assay: Evaluated in vivo for antitumor activity against Lewis lung carcinoma; g denotes ILS of 50% could not be reached at any dose level; assay type: functional, organism-based; conditions: Mus musculus; method in brief: as §2
P388 [7] = assay: Compound was evaluated in vivo for antitumor activity against P388 leukemia; i denotes Inactive; assay type: functional, organism-based; conditions: Mus musculus; method in brief: as §1

Row | SMILES | IC50 (HCT-8) | IC50 (L1210) | OD (P388 [1]) | ILSmax (P388 [2]) | D50 (P388 [3]) | Δlog K (poly[d(A-T)]) | ILSmax [4] | OD [5] | D50 [6] | D50 (P388 [2]) | ILSmax (P388 [7]) | ILS max [4] | ILSmax [5]
1 | CNC(=O)c1ccc(Cl)c2c(Nc3ccc(NS(C)(=O)=O)cc3NC)c3ccccc3nc12 | 4800 nM | > 1600 nM | 150 mg/kg | 38% | ILS of 50% could not be reached | 6.75 | – | – | – | – | – | – | –
2 | CNc1ccc2c(Nc3ccc(NS(C)(=O)=O)cc3NC)c3ccccc3nc2c1 | 810 nM | 5.8 nM | 2.6 mg/kg | 208% | – | 7.53 | inactive | 2.6 mg/kg | ILS of 50% could not be reached | 0.2 mg/kg | – | – | –
3 | CNc1cc(NS(C)(=O)=O)ccc1Nc1c2ccccc2nc2c(C(=O)NCC(N)=O)cccc12 | > 104 nM | 3500 nM | 68 mg/kg | 87% | – | 5.57 | inactive | 45 mg/kg | ILS of 50% could not be reached | 45 mg/kg | – | – | –
4 | CNc1cc(NS(C)(=O)=O)ccc1Nc1c2ccccc2nc2ccc(Cl)cc12 | 2500 nM | > 1600 nM | 100 mg/kg | – | ILS of 50% could not be reached | – | inactive | 150 mg/kg | ILS of 50% could not be reached | – | inactive | – | –
5 | CNC(=O)c1cccc2c(Nc3ccc(NS(C)(=O)=O)cc3NC)c3ccc(Cl)cc3nc12 | 1900 nM | 110 nM | 45 mg/kg | 61% | – | 6.79 | inactive | 30 mg/kg | ILS of 50% could not be reached | 30 mg/kg | – | – | –
6 | CNc1cc(NS(C)(=O)=O)ccc1Nc1c2ccccc2nc2c(C(N)=O)cccc12 | 2800 nM | 560 nM | 45 mg/kg | 109% | – | 6.28 | inactive | 30 mg/kg | ILS of 50% could not be reached | 25 mg/kg | – | – | –
7 | CNc1cc(NS(C)(=O)=O)ccc1Nc1c2ccccc2nc2cc(NC(=O)OC)ccc12 | 715 nM | 76 nM | 13.3 mg/kg | 135% | – | 7.21 | inactive | 8.9 mg/kg | ILS of 50% could not be reached | 1.5 mg/kg | – | – | –
8 | CNc1cc(NS(C)(=O)=O)ccc1Nc1c2ccccc2nc2c1ccc1ccccc12 | 400 nM | 189 nM | 45 mg/kg | 50% | – | 7.46 | inactive | 20 mg/kg | ILS of 50% could not be reached | 45 mg/kg | – | – | –
9 | CNc1cc(NS(C)(=O)=O)ccc1Nc1c2ccccc2nc2cc(I)ccc12 | 79 nM | 29 nM | 45 mg/kg | 70% | – | 6.42 | – | 30 mg/kg | ILS of 50% could not be reached | 10 mg/kg | – | inactive | –
10 | CNc1cc(NS(C)(=O)=O)ccc1Nc1c2ccccc2nc2c(C)ccc(C)c12 | 2100 nM | 1700 nM | 65 mg/kg | – | ILS of 50% could not be reached | 6.18 | – | – | – | – | inactive | – | –
11 | CNc1cc(NS(C)(=O)=O)ccc1Nc1c2ccccc2nc2c(Br)cccc12 | 1800 nM | 190 nM | 100 mg/kg | 35% | ILS of 50% could not be reached | 6.37 | inactive | 100 mg/kg | ILS of 50% could not be reached | – | – | – | –
12 | CNc1cc(NS(C)(=O)=O)ccc1Nc1c2ccccc2nc2ccc(OC)cc12 | 1900 nM | 1200 nM | 100 mg/kg | 25% | ILS of 50% could not be reached | 5.8 | inactive | 150 mg/kg | ILS of 50% could not be reached | – | – | – | –
13 | CNc1cc(NS(C)(=O)=O)ccc1Nc1c2ccc(Br)cc2nc2c(C)cccc12 | 49 nM | 21 nM | 13.3 mg/kg | 122% | – | 7.27 | – | 13.3 mg/kg | ILS of 50% could not be reached | 7 mg/kg | – | – | 34%
14 | CNc1cc(NS(C)(=O)=O)ccc1Nc1c2ccccc2nc2cc([N+](=O)[O-])ccc12 | 140 nM | 110 nM | 5.9 mg/kg | 70% | – | 6.72 | inactive | 8.9 mg/kg | ILS of 50% could not be reached | 3 mg/kg | – | – | –
